High-throughput results from PubChem BioAssay.
MEKK2mut PB1 HTS: MEK5 binding signal on mutant MEKK2 PB1, primary screen, biochemical, multiplex bead flow cytometry, Alexa488-MEK5 | percent response, % at 10 µM | 0.35% of 290,000 active | Alexa488-MEK5 binding to MEKK2 mutant; in the data active = percent response above about 24%, passing the limit was not always enough
MEKK2 WT-MEK5: modulators of MEK5 binding to wildtype MEKK2, primary screen, biochemical, multiplex bead flow cytometry, Alexa488-MEK5; Mitogen-activated protein kinase kinase kinase 2 (Homo sapiens), Q9Y2U5; Alexa488-MEK5 binding to MEKK2 WT; actives lie on both sides; binding response (% of control), % at 10 µM; 1.1% of 290,000 active; AID 1531, 2009; in the data active = binding response below about 67% or above about 130%
MEKK3 PB1 HTS: modulators of MEKK3-MEK5 PB1 binding, primary screen, biochemical, wildtype MEKK3, multiplex bead flow cytometry, Alexa488-MEK5. 1.4% of 290,000 active. Mitogen-activated protein kinase kinase kinase 3 (Homo sapiens), Q99759. bead-based flow cytometry, Alexa488-MEK5 binding to MEKK3; actives lie on both sides; 0 = blocked by unlabeled MEK5, 100 = vehicle. binding response (% of control), % at 10 µM;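 active = binding response more than 3 SD above or below the average of its plate-row segment, actives on both sides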;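 also: Alexa488 bead fluorescence after subtracting the streptavidin-only scavenger bead signal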
Target sequence (Q99759 whole entry, looked up): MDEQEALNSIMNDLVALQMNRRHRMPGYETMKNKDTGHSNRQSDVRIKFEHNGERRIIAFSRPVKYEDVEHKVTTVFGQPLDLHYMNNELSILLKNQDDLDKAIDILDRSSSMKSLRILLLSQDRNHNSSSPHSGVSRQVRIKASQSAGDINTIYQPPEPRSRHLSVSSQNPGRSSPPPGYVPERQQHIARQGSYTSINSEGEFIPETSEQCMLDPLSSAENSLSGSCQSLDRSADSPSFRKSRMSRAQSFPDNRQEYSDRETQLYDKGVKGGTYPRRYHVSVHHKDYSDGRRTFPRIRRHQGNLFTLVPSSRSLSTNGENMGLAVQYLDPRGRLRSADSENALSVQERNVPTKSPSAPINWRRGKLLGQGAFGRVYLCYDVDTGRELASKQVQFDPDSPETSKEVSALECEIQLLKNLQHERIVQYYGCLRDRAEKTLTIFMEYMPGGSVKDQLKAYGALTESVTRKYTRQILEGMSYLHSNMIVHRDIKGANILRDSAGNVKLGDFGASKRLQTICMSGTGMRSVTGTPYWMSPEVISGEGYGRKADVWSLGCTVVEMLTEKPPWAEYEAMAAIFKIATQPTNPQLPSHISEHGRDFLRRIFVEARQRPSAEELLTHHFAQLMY
Arr AP2 block: inhibitors of beta-arrestin/AP2 binding, primary screen, biochemical, GPCR trafficking, flow cytometry. beta-arrestin 1 C-terminal peptide binding to AP2 beta2-adaptin appendage (human). FITC-arrestin peptide / GST-AP2 beads; AP2 beta2 appendage carries R879A mutation. inhibition, % at 10 µM. 0.31% of 340,000 active;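 active = inhibition above a set limit, near 3 SD of compounds lacking own fluorescence, cut at about 54% in these data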;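 also: plate controls were DMSO wells for no effect and 5 µM unlabelled arrestin peptide for full effect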
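system = GST-tagged AP2 beta2-adaptin appendage (R879A) on 4 µm glutathione beads | reagent = FITC-labelled arrestin peptide probe, 50 nM final | schedule = compound with beads 12 min RT, then probe 1 h RT | signal = HyperCyt-sampled flow cytometry, FL1 channel, ex 488/em 535 nm | read-out = percent response from loss of bead-bound FITC fluorescence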
MEKK2wt confirm: modulators of MEK5 binding to wildtype MEKK2, confirmation, biochemical, single concentration, multiplex bead flow cytometry; shares compounds with MEKK3 PB1 HTS; Alexa488-MEK5 binding to MEKK2 WT; actives lie on both sides; binding response (% of control), % at 10 µM; 2.4% of 5,900 active; AID 1892, 2009; in the data active = binding response below about 16% or above about 210%; inactive = in between
MEKK2mut confirm: mutant MEKK2 PB1-MEK5 binding signal retest – biochemical, single concentration, multiplex bead flow cytometry, confirmation; Alexa488-MEK5 binding to MEKK2 mutant; shares compounds with MEKK3 PB1 HTS; AID 1893, 2009; 2% of 5,900 active; percent response, % at 10 µM; in the data active = percent response mostly above about 71%, no sharp cut-off; inactive = mostly below about 38%;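 also: higher means compound restores mutant binding toward wildtype level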
MEKK3-MEK5 inh: MEKK3 wild-type PB1 binding to MEK5, inhibitors, confirmation, biochemical, bead multiplex flow cytometry, single concentration, wildtype. shares compounds with MEKK3 PB1 HTS. Alexa488-MEK5 binding to MEKK3; stronger effect = lower value. binding response (% of control), % at 10 µM. 1.8% of 5,900 active. AID 1894, 2009;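 active = binding response below 72% of control, or above a set upper limit, though filed actives all read lower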;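 also: 100% = DMSO only wells and 0% = binding blocked by excess unlabeled MEK5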
Active calls of the source: *; . = not tested or not shown; [ ] = remark or other dose. An excerpt weighted towards active compounds, which were near 2.3% of everything screened.

SMILES	MEKK2mut PB1 HTS	MEKK2 WT-MEK5	MEKK3 PB1 HTS	Arr AP2 block	MEKK2wt confirm	MEKK2mut confirm	MEKK3-MEK5 inh
COc1cc2c(cc1NC(=O)c1cc(-c3cccnc3)nc3ccc(C)cc13)oc1ccccc12	-2.0	91.0	98.0	0.2	.	.	.
Fc1ccc(-c2csc3ncnc(Cl)c23)cc1	14.0	117.0	110.0	4.0	.	.	.
CNc1ccccc1C(C)(C)c1cc(-c2cccc([N+](=O)[O-])c2)no1	-3.0	93.0	100.0	10.6	.	.	.
CCOC(=O)c1c(C)n(C)c2ccc(OC)c(NC(=O)CN3CCC(C(=O)OCC)CC3)c12	-37.0	55.0	47.0*[inhibitor]	-0.6	102.0	6.0	102.0
c1ccc(N/N=C2\CCCc3ccccc32)nc1	2.0	99.0	101.0	31.6	.	.	.
Cc1ccc(C(=O)OCC(=O)NC2CC2)cc1S(=O)(=O)N1CCOCC1	.	.	.	5.9	.	.	.
CC(C)OC(=O)c1cc(NC(=S)Nc2ccc([N+](=O)[O-])cc2)cc(C(=O)OC(C)C)c1	40.0*	169.0*	82.0	9.5	147.0	18.0	104.0
CC(C)N1C/C(=C/c2cccnc2)C(=O)/C(=C/c2cccnc2)C1	7.0	107.0	110.0	4.4	.	.	.
CCOc1ccccc1NC(=O)c1ccc2nc[nH]c2c1	2.0	102.0	103.0	-0.2	.	.	.
CCS(=O)(=O)N1CCN(c2ccc([N+](=O)[O-])c(NC(C)c3ccccc3)c2)CC1 (stereo not given)	5.0	102.0	103.0	2.0	.	.	.
Cc1ccc(S(=O)(=O)N2CCN(c3ccccc3)CC2)cc1C(=O)NC1CCCCC1	4.0	102.0	103.0	17.2	.	.	.
Cc1cc(OC(=O)c2c(F)cc(F)cc2F)nc(C)n1	5.0	123.0	149.0*	38.5	93.0	-3.0	93.0
Cc1cc(N2CCN(C)CC2)nc2ccc(NC(=S)NCc3cccs3)cc12	21.0	141.0*	110.0	-5.7	124.0	15.0	104.0
C=CCn1c(=O)/c(=C2/SC(C)=C(C)N2CC)s/c1=C1/C(=O)N(CC)C(=S)N1c1ccccc1	.	.	.	-12.0	.	.	.
Cc1ccc(Oc2nc(-c3ccccc3)ncc2S(C)(=O)=O)cc1	-62.0	1.0*[inhibitor]	1.0*[inhibitor]	-2.9	102.0	3.0	104.0
O=C(NNc1cc(Cl)ccc1Cl)c1cccs1	25.0	127.0	130.0*	-1.0	107.0	1.0	107.0
Cc1ccc(S(=O)(=O)N2CC=C(c3ccc(F)cc3)CC2)cc1	3.0	106.0	140.0*	-0.2	100.0	1.0	106.0
O=S(=O)(c1cccc(Br)c1)N1CCN(C(=S)NCC2CCCO2)CC1 (stereo not given)	.	.	.	-9.2	.	.	.
Cn1c(SCC#N)nc2ccccc2c1=O	29.0	116.0	128.0*	7.9	96.0	-12.0	99.0
CCN1CCN(c2c(Cl)cccc2NC(=O)c2ccc3c(c2)OCCO3)CC1	-24.0	68.0	48.0*[inhibitor]	-5.5	110.0	3.0	104.0
Cc1ccsc1/C=C(\C#N)C(=O)NCc1ccco1	4.0	103.0	128.0*	-2.7	107.0	9.0	109.0
CCN(CC)c1nc2ccccc2c(N)c1-c1ccccc1	26.0*	123.0	114.0	1.6	106.0	0.0	99.0
O=C(O)CC1(CC(=O)Nc2ccc(Cl)cc2C(=O)c2ccccc2)CCCC1	0.0	103.0	105.0	-1.3	.	.	.
CN(C)C(=O)c1ccc(Oc2ccc(C(=O)N(C)C)cc2)cc1	-14.0	75.0	66.0*[inhibitor]	-0.9	100.0	-1.0	100.0
O=C(O)c1ccccc1/C=N/N1CCN(C2c3ccccc3-c3ccccc32)CC1	-36.0	68.0	71.0*[inhibitor]	37.2	108.0	0.0	105.0
SMILES	MEKK2mut PB1 HTS	MEKK2 WT-MEK5	MEKK3 PB1 HTS	Arr AP2 block	MEKK2wt confirm	MEKK2mut confirm	MEKK3-MEK5 inh
COc1ccc(F)c(CN2CCCC(CO)(Cc3cccc(Cl)c3)C2)c1 (stereo not given)	5.0	106.0	106.0	2.0	.	.	.
O=C(Oc1cccc(Br)c1)c1cccnc1	1.0	112.0	115.0	0.6	.	.	.
CN1CCN(CCCNC(=O)c2ccc(/C=C3\Sc4ccccc4N(Cc4ccccc4F)C3=O)cc2)CC1	36.0	167.0*	97.0	-1.9	190.0	62.0	110.0
CCN(CC)CCN(C(=O)c1ccc2c(c1)CCCC2)c1nc2c(C)cccc2s1	29.0*	158.0*	111.0	-4.5	107.0	1.0	102.0
COc1ccc(C(CNC(=O)c2oc3ccc(OC)cc3c2C)N2CCCC2)cc1 (stereo not given)	.	.	.	4.3	.	.	.
O=C(NCc1ccco1)C1CCN(c2ccc(S(=O)(=O)N3CCOCC3)cc2[N+](=O)[O-])CC1	-10.0	79.0	71.0*[inhibitor]	6.8	100.0	-1.0	102.0
COc1ccc(N2CCN(C(=O)NC3CCCCC3)CC2)cc1	-2.0	99.0	77.0*[inhibitor]	29.6	104.0	1.0	102.0
NC(=O)C1C(=O)c2ccccc2C1(C[N+](=O)[O-])c1ccccc1 (stereo not given)	.	.	.	8.6	.	.	.
CCOC(=O)c1c(C)[nH]c(C)c1S(=O)(=O)N(C)CC(=O)Nc1ccccc1F	-3.0	101.0	98.0	5.6	.	.	.
O=C(Nc1cc(Cl)cc(Cl)c1)C(c1ccccc1)N1CCCCC1 (stereo not given)	1.0	122.0	153.0*	25.5	118.0	6.0	104.0
Cc1nc2c(cc1C(=O)N/N=C/c1ccc([N+](=O)[O-])cc1)c(=O)n(C)c(=O)n2C	1.0	108.0	135.0*	3.6	105.0	12.0	111.0
Cc1[nH]c2ccccc2c1/C=N/Nc1ccccc1[N+](=O)[O-]	6.0	92.0	67.0*[inhibitor]	30.0	119.0	9.0	96.0
CC(=O)C1=C(C)Nc2ncnn2C1c1cccc(Br)c1 (stereo not given)	8.0	97.0	99.0	-0.8	.	.	.
Cc1nc(-c2ccc(Br)cc2)ccc1C(=O)O	-2.0	101.0	99.0	-3.3	.	.	.
COc1ccccc1CNC(=O)c1ccc(N2CCOCC2)c([N+](=O)[O-])c1	-19.0	53.0	44.0*[inhibitor]	-6.9	104.0	3.0	110.0
COc1cc(O)c2c(c1)OC(C)(C)CC2=O	7.0	116.0	122.0*	-3.0	100.0	0.0	103.0
